From the M2OR odorant receptor database

Legend:
Details in all cases: stereoisomer not certain
OR1N1 (Homo sapiens) = target: T1, OR1N1 (Homo sapiens) (UniProt Q8NGS0)
T1 sequence (whole entry): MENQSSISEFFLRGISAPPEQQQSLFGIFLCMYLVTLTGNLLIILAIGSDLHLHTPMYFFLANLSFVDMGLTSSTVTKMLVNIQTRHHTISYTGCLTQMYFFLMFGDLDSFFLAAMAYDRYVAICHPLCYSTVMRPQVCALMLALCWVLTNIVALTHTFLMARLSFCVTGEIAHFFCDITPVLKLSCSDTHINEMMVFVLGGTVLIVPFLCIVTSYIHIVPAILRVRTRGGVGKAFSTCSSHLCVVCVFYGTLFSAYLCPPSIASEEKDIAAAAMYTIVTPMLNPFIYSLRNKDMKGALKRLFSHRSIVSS
Outline: (§1)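 Each receptor–molecule pair is labelled responsive or non-responsive (inactive) according to whether the original authors judged the measured signal statistically different from baseline. The data were taken from the main text and supplementary material of published papers and checked for typos and inconsistencies. Assay methods differed by source, with transient luciferase assays in mammalian cell lines being common.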

OR1N2 = tested on: OR1N2
Chain of OR1N2 (as listed by the source): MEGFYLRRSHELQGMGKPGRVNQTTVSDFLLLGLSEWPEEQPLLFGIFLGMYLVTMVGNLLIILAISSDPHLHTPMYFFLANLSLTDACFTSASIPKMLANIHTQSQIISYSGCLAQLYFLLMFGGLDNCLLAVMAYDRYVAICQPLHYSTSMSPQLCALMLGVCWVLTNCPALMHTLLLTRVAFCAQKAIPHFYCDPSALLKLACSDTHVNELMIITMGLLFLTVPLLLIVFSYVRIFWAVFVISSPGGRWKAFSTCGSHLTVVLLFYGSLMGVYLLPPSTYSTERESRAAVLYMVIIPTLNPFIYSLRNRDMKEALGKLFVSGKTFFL
Outline: as §1

OR1P1 (Homo sapiens) = OR1P1 (Homo sapiens) (UniProt Q8NH06)
Chain of OR1P1 (Homo sapiens) (Q8NH06 whole entry K185A): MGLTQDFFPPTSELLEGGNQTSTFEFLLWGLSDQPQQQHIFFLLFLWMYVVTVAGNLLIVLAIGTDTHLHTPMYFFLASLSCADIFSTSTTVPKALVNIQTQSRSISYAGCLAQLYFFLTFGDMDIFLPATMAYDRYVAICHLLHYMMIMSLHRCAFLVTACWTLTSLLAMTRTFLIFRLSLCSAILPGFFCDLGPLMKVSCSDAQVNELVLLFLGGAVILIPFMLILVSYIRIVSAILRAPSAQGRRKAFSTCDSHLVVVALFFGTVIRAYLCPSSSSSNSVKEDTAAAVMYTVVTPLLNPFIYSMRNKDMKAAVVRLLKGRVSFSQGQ
Outline: as §1

OR1Q1 (Homo sapiens) = OR1Q1 (Homo sapiens) (UniProt Q15612)
Chain of OR1Q1 (Homo sapiens) (Q15612 whole entry): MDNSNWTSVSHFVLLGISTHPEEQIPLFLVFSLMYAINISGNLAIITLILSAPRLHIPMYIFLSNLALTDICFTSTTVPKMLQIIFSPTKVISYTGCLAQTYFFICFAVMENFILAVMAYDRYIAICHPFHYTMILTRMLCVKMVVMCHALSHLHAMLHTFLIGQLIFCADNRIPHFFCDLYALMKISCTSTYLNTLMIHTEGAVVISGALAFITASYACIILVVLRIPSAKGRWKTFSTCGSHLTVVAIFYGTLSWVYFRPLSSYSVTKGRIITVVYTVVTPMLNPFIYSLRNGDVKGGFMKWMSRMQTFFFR
Outline: as §1

OR1S1 (Homo sapiens) = OR1S1 (Homo sapiens) (UniProt Q8NH92)
Chain of OR1S1 (Homo sapiens) (Q8NH92 whole entry): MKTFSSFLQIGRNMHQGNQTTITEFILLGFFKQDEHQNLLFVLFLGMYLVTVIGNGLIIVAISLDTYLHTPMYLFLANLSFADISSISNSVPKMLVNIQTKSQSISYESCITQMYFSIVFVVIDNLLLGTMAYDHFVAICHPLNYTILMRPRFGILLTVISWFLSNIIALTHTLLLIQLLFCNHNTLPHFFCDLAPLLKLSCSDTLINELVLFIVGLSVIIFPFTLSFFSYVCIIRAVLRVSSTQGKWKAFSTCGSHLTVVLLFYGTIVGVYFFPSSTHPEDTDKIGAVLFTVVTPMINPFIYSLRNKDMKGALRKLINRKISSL
Outline: as §1

OR1S2 (Homo sapiens) = OR1S2 (Homo sapiens) (UniProt Q8NGQ3)
Chain of OR1S2 (Homo sapiens) (Q8NGQ3 whole entry): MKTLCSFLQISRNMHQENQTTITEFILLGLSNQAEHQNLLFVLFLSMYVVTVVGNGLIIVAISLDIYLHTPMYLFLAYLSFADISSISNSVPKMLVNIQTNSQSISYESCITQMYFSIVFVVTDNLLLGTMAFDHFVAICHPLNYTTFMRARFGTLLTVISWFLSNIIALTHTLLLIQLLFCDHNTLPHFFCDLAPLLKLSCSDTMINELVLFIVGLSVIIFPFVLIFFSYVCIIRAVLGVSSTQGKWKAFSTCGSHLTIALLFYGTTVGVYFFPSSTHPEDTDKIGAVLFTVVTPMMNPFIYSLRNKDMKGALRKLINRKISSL
Outline: as §1

OR1N2 W37R = tested on: OR1N2 W37R
Chain of OR1N2 W37R (as listed by the source, stated change not applied): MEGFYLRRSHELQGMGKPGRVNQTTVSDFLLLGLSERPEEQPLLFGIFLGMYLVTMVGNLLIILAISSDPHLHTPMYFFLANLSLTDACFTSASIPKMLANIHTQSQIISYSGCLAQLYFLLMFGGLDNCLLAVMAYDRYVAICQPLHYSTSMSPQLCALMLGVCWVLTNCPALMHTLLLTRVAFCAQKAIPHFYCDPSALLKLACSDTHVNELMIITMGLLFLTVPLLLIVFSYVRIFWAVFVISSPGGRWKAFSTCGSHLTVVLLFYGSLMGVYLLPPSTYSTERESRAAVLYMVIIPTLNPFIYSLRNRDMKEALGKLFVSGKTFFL
Outline: as §1

OR1Q1 = tested on: OR1Q1
Chain of OR1Q1 (as listed by the source): as the sequence (Q15612 whole entry) above, with Q24R, I163M counted along it
Outline: as §1

OR1S2 E17G = tested on: OR1S2 E17G
Chain of OR1S2 E17G (as listed by the source, stated change not applied): as the sequence (Q8NGQ3 whole entry) above, with E17G counted along it
Outline: as §1

OR1S2 V225T G240R = tested on: OR1S2 V225T G240R
Outline: as §1

Measured: odorant receptor agonist call;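 also: active if original authors judged signal statistically different from baseline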

c1ccncc1
inactive: OR1N1 (Homo sapiens)

Cc1c([N+](=O)[O-])c(C)c([N+](=O)[O-])c(C(C)(C)C)c1[N+](=O)[O-]
inactive: OR1N1 (Homo sapiens) | OR1N2 | OR1P1 (Homo sapiens) | OR1Q1 (Homo sapiens) | OR1S1 (Homo sapiens) | OR1S2 (Homo sapiens)

C=CCOC(=O)Cc1ccccc1
inactive: OR1N1 (Homo sapiens) | OR1N2 W37R | OR1N2 | OR1Q1 (Homo sapiens) | OR1Q1 | OR1S1 (Homo sapiens) | OR1S2 (Homo sapiens) | OR1S2 E17G | OR1S2 V225T G240R
